Assay results from ChEMBL document CHEMBL4706495, “A novel class of small molecule inhibitors with radioprotective properties” (Eur J Med Chem, 2020).

Legend:
[1] = test system: Jurkat; assay: Cytotoxicity against human Jurkat cells assessed as cell viability at 100 uM measured after 48 hrs by WST-1 assay relative to control; format: functional; details: read-out: Activity
Outline: (§1)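 Ten-line human panel (9 cancer, 1 non-cancerous). Cells were seeded at a pre-established optimal density (500–30 × 10³ per well) and settled overnight. Compounds came from 10 mM DMSO stocks and were tested at two concentrations. WST-1 readout followed the manufacturer's protocol at the end of cultivation. Viability is expressed as % of untreated control cells, mean of three independent experiments.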

[2] = test system: PANC-1; assay: Cytotoxicity against human PANC-1 cells assessed as cell viability at 100 uM measured after 48 hrs by WST-1 assay relative to control; format: functional; details: read-out: Activity; outline: as §1
[3] = test system: A2780; assay: Cytotoxicity against human A2780 cells assessed as cell viability at 100 uM measured after 48 hrs by WST-1 assay relative to control; format: functional; details: read-out: Activity; outline: as §1
[4] = test system: MOLT-4; assay: Cytotoxicity against human MOLT-4 cells assessed as cell viability at 100 uM measured after 48 hrs by WST-1 assay relative to control; format: functional; details: read-out: Activity; outline: as §1
[5] = Toxicity in C57Bl/6 mouse assessed as average body weight at 100 mg/kg, ip and measured immediately (reference value: 26.3 +/- 2.4 g); format: organism-based; details: in vivo
[6] = test system: A549; assay: Cytotoxicity against human A549 cells assessed as cell viability at 100 uM measured after 48 hrs by WST-1 assay relative to control; format: functional; details: read-out: Activity; outline: as §1
[7] = Toxicity in C57Bl/6 mouse assessed as change in body weight at 100 mg/kg, ip measured after 30 days (reference value: 103 +/- 12 %); format: organism-based; details: in vivo, 720 h, time 30 day
[8] = test system: A2780; assay: Cytotoxicity against human A2780 cells assessed as cell viability at 10 uM measured after 48 hrs by WST-1 assay relative to control; format: functional; details: read-out: Activity; outline: as §1
[9] = Cytotoxicity against human MRC5 cells assessed as cell viability at 10 uM measured after 48 hrs by WST-1 assay relative to control; format: cell-based; details: read-out: Activity; outline: as §1
[10] = Toxicity in C57Bl/6 mouse assessed as adverse effects at 100 mg/kg, ip measured after 30 days; format: organism-based; details: in vivo, 720 h, time 30 day
Outline: (§2)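 Safety in C57Bl/6 mice (27 ± 3 g) given a single 100 mg/kg i.p. injection without irradiation. Deaths, adverse effects and body weight followed over 30 days against an untreated control group. Weight reported as change from day 0.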

[11] = Toxicity in C57Bl/6 mouse assessed as average body weight at 100 mg/kg, ip measured after 30 days (reference value: 27 +/ 3.2 g); format: organism-based; details: in vivo, 720 h, time 30 day
[12] = test system: Mus musculus; assay: Radioprotective activity in C57Bl/6 mouse assessed as average body weight at 100 mg/kg, ip administered 5 min prior to gamma-irradation at 8.5 Gy and measured immediately (reference value: 25.4 +/- 2.6 g); format: functional
[13] = test system: MOLT-4; assay: Cytotoxicity against human MOLT-4 cells assessed as cell viability at 10 uM measured after 48 hrs by WST-1 assay relative to control; format: functional; details: read-out: Activity; outline: as §1
[14] = test system: SAOS-2; assay: Cytotoxicity against human SAOS-2 cells assessed as cell viability at 100 uM measured after 48 hrs by WST-1 assay relative to control; format: functional; details: read-out: Activity; outline: as §1
[15] = Cytotoxicity against human MRC5 cells assessed as cell viability at 100 uM measured after 48 hrs by WST-1 assay relative to control; format: cell-based; details: read-out: Activity; outline: as §1
[16] = test system: Jurkat; assay: Cytotoxicity against human Jurkat cells assessed as cell viability at 10 uM measured after 48 hrs by WST-1 assay relative to control; format: functional; details: read-out: Activity; outline: as §1
[17] = test system: HT-29; assay: Cytotoxicity against human HT-29 cells assessed as cell viability at 10 uM measured after 48 hrs by WST-1 assay relative to control; format: functional; details: read-out: Activity; outline: as §1
[18] = test system: A549; assay: Cytotoxicity against human A549 cells assessed as cell viability at 10 uM measured after 48 hrs by WST-1 assay relative to control; format: functional; details: read-out: Activity; outline: as §1
[19] = test system: A549; assay: Cytotoxicity against human A549 cells assessed as maximum tolerated concentration incubated for 24 hrs by MTT assay; format: functional
Outline: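 A-549 cells in DMEM with 10% FBS and 1% penicillin-streptomycin, left to attach overnight. Compounds made up in PBS, serially diluted in DMEM, incubated 24 h, then viability read by MTT reduction against untreated controls on each plate. MTC taken as the highest concentration showing no significant difference from non-treated control (t-test).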

[20] = test system: SAOS-2; assay: Cytotoxicity against human SAOS-2 cells assessed as cell viability at 10 uM measured after 48 hrs by WST-1 assay relative to control; format: functional; details: read-out: Activity; outline: as §1
[21] = test system: MCF7; assay: Cytotoxicity against human MCF7 cells assessed as cell viability at 100 uM measured after 48 hrs by WST-1 assay relative to control; format: functional; details: read-out: Activity; outline: as §1
[22] = test system: A549; assay: Cytotoxicity against human A549 cells assessed as reduction in cell viability incubated for 24 hrs by MTT assay; format: functional, cell-based; details: A549, 24 h
Outline: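 A-549 cells in DMEM with 10% FBS and 1% penicillin-streptomycin were attached overnight. Compounds were prepared in PBS and serially diluted in DMEM, then incubated 24 h. Viability was read by colorimetric MTT reduction against an untreated control on each plate (100%). IC50 came from four-parameter nonlinear regression of the log concentration-response curve, mean ± SEM. MTC is the highest concentration not differing from control (t-test).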

[23] = test system: HeLa; assay: Cytotoxicity against human HeLa cells assessed as cell viability at 10 uM measured after 48 hrs by WST-1 assay relative to control; format: functional; details: read-out: Activity; outline: as §1
[24] = Toxicity in C57Bl/6 mouse assessed as mouth death at 100 mg/kg, ip measured after 30 days; format: organism-based; details: in vivo, 720 h, time 30 day; outline: as §2
[25] = test system: PANC-1; assay: Cytotoxicity against human PANC-1 cells assessed as cell viability at 10 uM measured after 48 hrs by WST-1 assay relative to control; format: functional; details: read-out: Activity; outline: as §1
[26] = test system: HeLa; assay: Cytotoxicity against human HeLa cells assessed as cell viability at 100 uM measured after 48 hrs by WST-1 assay relative to control; format: functional; details: read-out: Activity; outline: as §1
[27] = Immuno-toxicity in C57Bl/6 mouse assessed as decrease in absolute number of lymphocytes at 100 mg/kg, ip measured after 7 to 12 days post-treatment by flow cytometry; format: organism-based; details: in vivo, time 7-12 day
[28] = test system: MCF7; assay: Cytotoxicity against human MCF7 cells assessed as cell viability at 10 uM measured after 48 hrs by WST-1 assay relative to control; format: functional; details: read-out: Activity; outline: as §1
[29] = test system: Mus musculus; assay: Radioprotective activity in C57Bl/6 mouse assessed as median survival time at 100 mg/kg, ip administered 5 min prior to gamma-irradation at 8.5 Gy and measured after 30 days (reference value: 12 days); format: functional
[30] = test system: HT-29; assay: Cytotoxicity against human HT-29 cells assessed as cell viability at 100 uM measured after 48 hrs by WST-1 assay relative to control; format: functional; details: read-out: Activity; outline: as §1
[31] = test system: MOLT-4; assay: Radioprotective activity against gamma irradiation-induced apoptosis in human MOLT-4 cells assessed as viable cells at 100 uM pretreated with compound for 1 hr followed by gamma irradiation and measured after 24 hrs by annexinV/propidium iodide staining based flow cytometry (reference value: 40 %); format: functional; details: MOLT-4, light or radiation study, time 25 hrs, read-out: Activity
[32] = test system: Mus musculus; assay: Radioprotective activity in C57Bl/6 mouse assessed as average body weight at 100 mg/kg, ip administered 5 min prior to gamma-irradation at 8.5 Gy and measured after 30 days; format: functional
[33] = test system: Mus musculus; assay: Radioprotective activity in C57Bl/6 mouse assessed as body weight gain at 100 mg/kg, ip administered 5 min prior to gamma-irradation at 8.5 Gy measured after 30 days relative to control; format: functional
[34] = Immuno-toxicity in C57Bl/6 mouse assessed as decrease in absolute number of lymphocytes at 100 mg/kg, ip measured after 12 days post-treatment by flow cytometry; format: organism-based; details: in vivo, 288 h, time 12 day

SMILES | viability at 100 µM [1] | viability at 100 µM [2] | viability at 100 µM [3] | viability at 100 µM [4] | Activity [5] | viability at 100 µM [6] | Activity [7] | viability at 10 µM [8] | viability at 48 h, 10 µM [9] | Activity [10] | Activity [11] | Activity [12] | viability at 10 µM [13] | viability at 100 µM [14] | viability at 48 h, 100 µM [15] | viability at 10 µM [16] | viability at 10 µM [17] | viability at 10 µM [18] | MTD [19] | viability at 10 µM [20] | other results
Cc1ccccc1OCC(O)CN1CCN(CCO)CC1 (centres undefined) | 92% | 116% | 79% | 86% | 26.2 g | 114% | 104% | 101% | 97% | Non-Toxic | 27.2 g | 27.3 g | 104% | 84% | 104% | 106% | 98% | 95% | 0.39 mM | 103% | viability at 100 µM [21]: 95%; IC50 [22]: 3400 µM; viability at 10 µM [23]: 102%; Activity [24]: Non-Toxic; viability at 10 µM [25]: 102%; viability at 100 µM [26]: 96%; Activity [27]: Toxic; viability at 10 µM [28]: 103%; MST [29]: 7 days; viability at 100 µM [30]: 151%; viability at 100 µM [31]: 62%
C=CCc1ccc(OCC(O)CN2CCN(CCO)CC2)c(OC)c1 (centres undefined) | 83% | 116% | 85% | 65% | 25.7 g | 105% | 105% | 97% | 94% | Non-Toxic | 27 g | 25.1 g | 104% | 75% | 103% | 110% | 109% | 91% | 0.2 mM | 112% | Activity [32]: 27.3 g; Activity [33]: 103%; Activity [34]: Toxic; viability at 100 µM [21]: 89%; IC50 [22]: 1120 µM; viability at 10 µM [23]: 100%; Activity [24]: Non-Toxic; viability at 10 µM [25]: 101%; viability at 100 µM [26]: 99%; viability at 10 µM [28]: 99%; MST [29]: 12 days; viability at 100 µM [30]: 102%; viability at 100 µM [31]: 52%
